From publication PMC12234697 (Scientific Reports, 2025)
Read-outs that look alike come from different tables or passages of the source.

Assays:
[1] = test system: HBV-expressing HepG2.2.15.7 cells; format: cell-based; conditions: Hepatitis B virus
How it was run: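 HBV-producing HepG2.2.15.7 cells (derived from HepG2.2.15) were exposed to test compound at 0.1, 0.3, 1, 3, 10, 30 and 100 µM, […]. Enveloped Dane particles in the supernatant were captured by anti-HBs immunoprecipitation, and HBV DNA was then quantified by real-time PCR with S-gene primers/probe. Cell viability was read in parallel, n = 3. IC50 and CC50 were derived from dose curves.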

[2] = Cell viability of HepG2.2.15.7 cells; format: cell-based; conditions: human
How it was run: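 HepG2.2.15.7 cells (stable high-level HBV expression) seeded at 1.5 × 10^5 cells/well, grown overnight and PBS-washed. Fresh medium with compound (0.1, 0.3, 1, 3, 10, 30, 100 µM final; DMSO stocks) added for 48 h. Cell viability measured, n = 3; CC50 derived from the dose-response.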

precore mRNA and pgRNA = assay: Measurement of intracellular HBV RNA by real-time PCR; format: cell-based, hepatitis B virus; conditions: HepG2.2.15.7 cells; hit compound 16 10 µM, 38 and 39 30 µM; n = 3
How it was run: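 Total RNA from treated HepG2.2.15.7 cells was TRIzol-extracted and reverse-transcribed with DNase treatment. SYBR Green real-time PCR used primers PCP/BC1 for precore mRNA and PGP/BC1 for precore mRNA plus pgRNA, normalised to GAPDH. n = 3; Mann-Whitney U test, p < 0.05.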

[3] = no reference given; cited from earlier work
[4] = test system: LHBs protein and HBc protein; assay: Western blot analysis of intracellular HBV proteins; format: cell-based, hepatitis B virus; conditions: HepG2.2.15.7 cells; hit compound 16 10 µM, 38 and 39 30 µM; n = 3
How it was run: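 Treated HepG2.2.15.7 cells were lysed in RIPA buffer and soluble protein was run on SDS-PAGE, then transferred to PVDF. Blots were blocked, then given primary antibodies (including rabbit polyclonal anti-HBc; β-actin as loading control) at 4 °C overnight and secondaries 1 h at room temperature. ECL detection; bands quantified by densitometry, n = 3.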

SMILES: C=C[C@H]1C[N@@]2CC[C@H]1C[C@@H]2[C@@H](O)c1ccnc2ccc(OC)cc12 [Compound 39, quinidine]
- IC50 ([1]; HepG2.2.15.7, read-out: IC50 (HBV DNA after the immunoprecipitation)): 18.6 µM
- IC50 ([1]; HepG2.2.15.7, read-out: IC50 against HBV expressed in µg/mL): 2.8 µg/mL
- CC50 at 48 h [2]: 131 µM
- pgRNA level compared to a control (precore mRNA and pgRNA): no significant difference
- precore mRNA level compared to a control (precore mRNA and pgRNA): no significant difference
- effective blood concentration for arrhythmia [3]: 2.3 to 5.0 µg/mL
- HBc protein level (western blot) [4]: no significant differences
- LHBs protein level (western blot) [4]: no significant differences
